According to ChEMBL document CHEMBL2331493, “Chemical tagging of a drug target using 5-sulfonyl tetrazole” (Bioorg Med Chem Lett, 2013):
Active and inactive are the calls of the source. No cut-off for these calls is given here.

How the values were obtained:
[1] = target: Peptidyl-prolyl cis-trans isomerase A (Homo sapiens) (UniProt P62937); test: Binding affinity to cyclophilin A in human Jurkat cell lysates at 1.1 uM after 24 hrs by SDS-PAGE analysis
Method in brief: (§1)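 Biotinylated probe incubated with a lysate of Jurkat cells (human leukemia T cells). The lysate was then mixed with streptavidin beads to pull down proteins with affinity for the probe. Bead-captured proteins were resolved by SDS–PAGE, and protein bands were read out.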

[2] = target: Peptidyl-prolyl cis-trans isomerase A (Homo sapiens) (UniProt P62937); test: Binding affinity to biotin-tagged cyclophilin A in human Jurkat cell lysates at 1.1 uM after 24 hrs by SDS-PAGE analysis; method in brief: as §1
[3] = target: Peptidyl-prolyl cis-trans isomerase A (Homo sapiens) (UniProt P62937); test: Binding affinity to cyclophilin A in human Jurkat cell lysates at 1.1 uM after 24 hrs by Western blot analysis
[4] = target: Peptidyl-prolyl cis-trans isomerase A (Homo sapiens) (UniProt P62937); test: Binding affinity to cyclophilin A in human Jurkat cell lysates at 1.1 uM after 24 hrs by SDS-PAGE analysis in presence of cyclosporine A
[5] = target: Peptidyl-prolyl cis-trans isomerase A (Homo sapiens) (UniProt P62937); test: Binding affinity to cyclophilin A in human Jurkat cell lysates at 1.1 uM after 24 hrs by SDS-PAGE analysis in presence of N-ethylmaleimide

Sequence of Peptidyl-prolyl cis-trans isomerase A (Homo sapiens) (P62937 whole entry, looked up): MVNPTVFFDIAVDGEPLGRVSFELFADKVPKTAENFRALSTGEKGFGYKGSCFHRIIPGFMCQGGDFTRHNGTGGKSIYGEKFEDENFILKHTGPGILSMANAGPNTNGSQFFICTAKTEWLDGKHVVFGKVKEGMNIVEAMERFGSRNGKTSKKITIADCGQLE

Compound | Activity [1] | Activity [2] | Activity [3] | Activity [4] | Activity [5]
CC(C)(C)OC(=O)NCCCC(=O)NCCCCNC(=O)CCS(=O)(=O)c1nnnn1CCCCCNC(=O)CCCC[C@@H]1SC[C@@H]2NC(=O)N[C@@H]21 | inactive |  |  |  | 
CC[C@@H]1NC(=O)[C@H]([C@H](O)[C@H](C)C/C=N\OCC(=O)NCCCC(=O)NCCCCNC(=O)CCSc2nnnn2CCCCCNC(=O)CCCC[C@@H]2SC[C@@H]3NC(=O)N[C@@H]32)N(C)C(=O)[C@H](C(C)C)N(C)C(=O)[C@H](CC(C)C)N(C)C(=O)[C@H](CC(C)C)N(C)C(=O)[C@@H](C)NC(=O)[C@H](C)NC(=O)[C@H](CC(C)C)N(C)C(=O)[C@H](C(C)C)NC(=O)[C@H](CC(C)C)N(C)C(=O)CN(C)C1=O | Active | inactive | Active | inactive | 
CC(C)(C)OC(=O)NCCCC(=O)NCCCCNC(=O)CCSc1nnnn1CCCCCNC(=O)CCCC[C@@H]1SC[C@@H]2NC(=O)N[C@@H]21 | inactive |  |  |  | 
CC[C@@H]1NC(=O)[C@H]([C@H](O)[C@H](C)C/C=N\OCC(=O)NCCCC(=O)NCCCCNC(=O)CCS(=O)(=O)c2nnnn2CCCCCNC(=O)CCCC[C@@H]2SC[C@@H]3NC(=O)N[C@@H]32)N(C)C(=O)[C@H](C(C)C)N(C)C(=O)[C@H](CC(C)C)N(C)C(=O)[C@H](CC(C)C)N(C)C(=O)[C@@H](C)NC(=O)[C@H](C)NC(=O)[C@H](CC(C)C)N(C)C(=O)[C@H](C(C)C)NC(=O)[C@H](CC(C)C)N(C)C(=O)CN(C)C1=O | Active |  | Active | inactive | Active
